The subject of assay [1] is BHQ-10-labeled anti-His-tag mAb “8-4-4”. The experiment in a line: Homogeneous His6 detection assay. It is filed as binding, mouse. To be noted: for phosphorescence response, in words: increasing protein concentration, TRF after 90 s shaking; for detectability within total assay time, in words: total assay time of less than two minutes. In a few lines: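 His6-tagged proteins (C- or N-terminal tag, or chemically His6-labeled BSA) in PBS pH 7.4 with 2 mg/mL BSA, or in E. coli lysate. Premixed with EuLH-HHRHH-NH2 donor peptide solution (40 nmol/L), then BHQ-10-labeled antibody solution (80 nmol/L) added. After 90 s shaking, read TRF at ex 370/em 616 nm. Triplicates. LOD is the lowest concentration whose mean exceeds blank plus 3 SD.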

A further assay relates to anti-His-tag mAb “8-4-4”. It is filed as binding, mouse. Conditions: inferred from FRET efficiency curve.

In the case of “Bovine serum albumin [BSA, reference compound]”, the “phosphorescence response, in words” value in assay [1] (n = 3) is “no response”.

With “NPP3-His6: recombinant protein with C-terminal His-tag”, the “detectability within total assay time, in words” value in assay [1] was “could be detected highly significantly and semi-quantitatively”.

Consider HHEHH-NH2, for which, in the assay with anti-His-tag mAb “8-4-4”, the “affinity to the anti-His-tag antibody, in words” value (from here on “affinity”) was “full loss of affinity to the anti-His-tag antibody”.

For the molecule HHHHHH-NH2, in the assay on anti-His-tag mAb “8-4-4”, the “affinity” value was “strong and specific interaction between the peptide and the antibody”.

In the case of HHHHH-NH2, in the assay with anti-His-tag mAb “8-4-4”, the “affinity” value was “did not influence the FRET efficiency curve substantially, and therefore also not the affinity”.

B1: His6-trigger factor: trigger factor (N-terminal His-tag) (protein, UniProt P0A850 1-432, looked up)
Trigger factor: MQVSVETTQGLGRRVTITIAADSIETAVKSELVNVAKKVRIDGFRKGKVPMNIVAQRYGASVRQDVLGDLMSRNFIDAIIKEKINPAGAPTYVPGEYKLGEDFTYSVEFEVYPEVELQGLEAIEVEKPIVEVTDADVDGMLDTLRKQQATWKEKDGAVEAEDRVTIDFTGSVDGEEFEGGKASDFVLAMGQGRMIPGFEDGIKGHKAGEEFTIDVTFPEEYHAENLKGKAAKFAINLKKVEERELPELTAEFIKRFGVEDGSVEGLRAEVRKNMERELKSAIRNRVKSQAIEGLVKANDIDVPAALIDSEIDVLRRQAAQRFGGNEKQALELPRELFEEQAKRRVVVGLLLGEVIRTNELKADEERVKGLIEEMASAYEDPKEVIEFYSKNKELMDNMRNVALEEQAVEAVLAKAKVTEKETTFNELMNQQA
modifications: N-terminal His6 tag
B1: the “phosphorescence response, in words” value in assay [1] (n = 3) is given as “increasing phosphorescence intensities with increasing protein concentration”. Besides, in assay [1] (mass concentration, sample 50 μL + donor peptide EuLH-HHRHH-NH2 (10 μL, 40 nmol/L) + BHQ-10-mAb (40 μL, 80 nmol/L), PBS pH 7.4 with 2 mg/mL BSA, 90 s, n = 3, background plus 3x SD), the detection limit was found to be 39 mg/L. Moreover, the “detectability within total assay time, in words” value in assay [1] was “could be detected highly significantly and semi-quantitatively”.

For the origin of these results see publication PMC4085604 (Scientific Reports, 2014).
